CXCR6 block: CXCR6 (human) receptor inhibition | O00574 | hit rate 0.36% among 360,000 | CHO-K1 PathHunter CXCR6 beta-arrestin, luminescence | inhibition, % at 20 µM; in the data active means inhibition above about 34%, passing the limit was not always enough;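 further: antagonist mode with CXCL16 agonist at 10 nM final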
A3A deaminase: human APOBEC3A DNA deaminase inhibition. P31941. recombinant A3A, FAM/TAMRA ssDNA deamination fluorescence. inhibition, % at 20 µM. hit rate 0.41% among 330,000. AID 493011;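 active means at least 40% inhibition at 20 µM here, with at most 30% in a related deaminase screen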
APJ antagonist: APJ receptor antagonism | inhibition, % at 20 µM | CHO-K1 APJ beta-arrestin complementation, luminescence | hit rate 0.32% among 330,000 | P35414 | AID 2521;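 active means inhibition above about 40% at 20 µM, limit read from the data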;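 further: cells challenged with 10 nM apelin-13 agonist together with compound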
Target sequence (P35414 whole entry, looked up): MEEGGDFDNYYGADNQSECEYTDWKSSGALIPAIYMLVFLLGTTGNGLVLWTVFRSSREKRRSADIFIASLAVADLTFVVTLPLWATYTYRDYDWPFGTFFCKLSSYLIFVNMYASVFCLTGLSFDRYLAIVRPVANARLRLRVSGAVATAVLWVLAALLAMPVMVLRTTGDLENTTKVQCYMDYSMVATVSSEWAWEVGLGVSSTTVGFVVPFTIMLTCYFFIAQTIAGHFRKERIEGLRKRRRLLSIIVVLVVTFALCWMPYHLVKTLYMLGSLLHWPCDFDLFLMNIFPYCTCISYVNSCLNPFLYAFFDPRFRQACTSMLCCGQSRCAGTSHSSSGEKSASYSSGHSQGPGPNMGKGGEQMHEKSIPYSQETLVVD
CCR6 antag: antagonists of human CCR6 receptor; P51684; CHO-K1 CCR6 PathHunter beta-arrestin, luminescence, CCL20-stimulated; inhibition, % at 20 µM; hit rate 0.49% among 340,000;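 active means compounds whose inhibition of the agonist-driven luminescence signal at 20 µM reaches about 50%, limit read from the data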;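 further: cells stimulated with CCL20 at 14 nM final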
A3G deaminase: APOBEC3G (human) deaminase inhibition; AID 493012; recombinant A3G, ssDNA deamination FAM/TAMRA fluorescence; inhibition, % at 20 µM; hit rate 0.28% among 330,000;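 active means inhibition of at least 40% at 20 µM, with no more than 30% in the related APOBEC3A deaminase screen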
APJ agonist: agonists of human APJ apelin receptor. CHO-K1 APJ PathHunter beta-arrestin, luminescence; 0% DMSO wells, 100% apelin. activation, % at 20 µM. P35414. hit rate 0.11% among 330,000. AID 2520;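 active means activation more than six SD over the plate average, tested at 20 µM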
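Incubation: overnight seeding, 90 min compound at 25 °C, 1 h detection; test system: PathHunter CHO-K1 APJ (AGTRL-1) beta-arrestin reporter cells; amount: 1000 cells/well; doses: one dose, 20 µM compound, 1% DMSO; measured by: beta-gal luminescence; measure: agonist-driven arrestin binding to APJ; benchmarks: negative DMSO alone, positive Apelin-13 at 10 nM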
Large screens that a line does not name were inactive. Only some compounds are listed: those with a hit (about 1.4% of all), similar ones and a draw of the others.

COc1cc(/C=N/n2c(-c3cc(C)[nH]n3)n[nH]c2=S)ccc1O	none
Nc1nc(-c2ccccc2)c(N=Nc2cccc3ccccc23)s1	CXCR6 block 43, CCR6 antag 55
COc1ccc(Cl)cc1-c1cc(C(=O)NCc2ccc(C(F)(F)F)cc2)[nH]n1	none (no result: A3A deaminase, APJ antagonist, CCR6 antag, A3G deaminase, APJ agonist)
Nc1cccc2c1C(=O)N(C(=O)/C=C/c1cccc(Br)c1)C2=O	CXCR6 block 38, CCR6 antag 64 (no result: A3A deaminase, APJ antagonist, A3G deaminase, APJ agonist)
C/C(=N\Nc1cccc2cccnc12)c1ccccn1	none
COc1ccc(-c2nc3c(C)cc(Br)cn3c2Cc2cccc(Cl)c2)cc1OC	none (no result: A3A deaminase, APJ antagonist, CCR6 antag, A3G deaminase, APJ agonist)
Cc1ccc(NS(=O)(=O)c2cc([N+](=O)[O-])ccc2NNC(=S)Nc2cccc(Cl)c2)c(C)c1	CXCR6 block 58, CCR6 antag 81 (no result: A3A deaminase, APJ antagonist, A3G deaminase, APJ agonist)
COc1ccc(C(=O)/C=C/C(=O)N(CC(=O)NC2CCCCC2)Cc2ccccc2)c(O)c1	CXCR6 block 71, CCR6 antag 97 (no result: A3A deaminase, APJ antagonist, A3G deaminase, APJ agonist)
COc1ccc(S(=O)(=O)Nc2ccccn2)cc1	none
CC(C)(C)c1ccc(CN2N=Nc3ccccc3S2(=O)=O)cc1	CXCR6 block 49, CCR6 antag 64
Cn1nccc1C(=O)NC1CC(C)(C)Cc2c1cnn2-c1ccc(F)cc1 (stereo unspecified)	none
COCCC(=O)N1CCOCC1c1cc(C(=O)NCc2ccccc2)no1 (stereo unspecified)	none (no result: A3A deaminase, APJ antagonist, CCR6 antag, A3G deaminase, APJ agonist)
CN1C(=CC=C2C=C(I)C(=O)C(I)=C2)C(C)(C)c2ccccc21	CXCR6 block 45, CCR6 antag 73 (no result: A3A deaminase, APJ antagonist, A3G deaminase, APJ agonist)
CCCCCN(C(=O)CCC(=O)OCC(=O)N(C)Cc1ccc(C)cc1)c1c(N)n(CCCC)c(=O)[nH]c1=O	none
Cc1ccc(S(=O)(=O)N/N=C/c2cccc([N+](=O)[O-])c2)cc1	APJ antagonist 51
Cc1n[nH]c(=S)n1-c1ccc(Cl)cc1	none
O=C1C=C(c2ccc3ccccc3c2)C[C@@H](c2ccc(F)cc2)C1	none
CN(Cc1ccccc1)C(=S)NC(=O)c1ccc(-c2ccccc2)cc1	CCR6 antag 57
N#C/C(=C\c1cccc([N+](=O)[O-])c1)C(=O)NCc1ccc(Cl)cc1	CXCR6 block 65 (no result: A3A deaminase, APJ antagonist, CCR6 antag, A3G deaminase, APJ agonist)
CC1(C)CC(=O)C2=C(C1)Nc1ccccc1N=C2	APJ antagonist 58 (no result: CXCR6 block, CCR6 antag)
c1ccc(CCc2nn3c(Cn4nnc5ccccc54)nnc3s2)cc1	none
Cn1c(=O)c(Nc2ccc(O)cc2)c2c3c(cccc31)C(=O)c1ccccc1-2	CCR6 antag 54
Cc1nn(-c2ccccc2)c2sc(C(=O)N(CC(=O)NC(C)(C)C)Cc3ccco3)cc12	CCR6 antag 57
COC(=O)c1ccccc1NC1=C/C(=N\S(=O)(=O)c2ccc(C(=O)O)cc2)c2ccccc2C1=O	CCR6 antag 55
Cn1cnc([N+](=O)[O-])c1S(=O)(=O)Oc1ccc(Cl)cc1	CXCR6 block 52, CCR6 antag 60 (no result: A3A deaminase, APJ antagonist, A3G deaminase, APJ agonist)
Cc1ccc(OCC(=O)N2CCCCC2C)c([N+](=O)[O-])n1 (stereo unspecified)	none
O=C(Nc1ccccc1)[C@@H]1CC=C[C@@H]2CCN(Cc3ccc(Cl)c(Cl)c3)C(=O)[C@@H]21	none
Cc1ccccc1S(=O)(=O)NC(=O)C1(C)CCN1C(=O)c1cccc(F)c1 (stereo unspecified)	none (no result: A3A deaminase, APJ antagonist, CCR6 antag, A3G deaminase, APJ agonist)
CC(C)N1C(=O)S/C(=C/c2ccc3c(c2)n(C)c(=O)n3C)C1=O	none
CCN1CCN(c2ccc(NC(=O)COc3ccc(Cl)cc3C)cc2)CC1	none
CCn1c(SCC(=O)NC2CCCCC2)nnc1C(C)NC(=O)c1ccccc1F (stereo unspecified)	none
COc1ccc(N2C[C@H](Cc3ccccc3)[C@@H](CC(=O)Nc3ccccc3)C2=O)cc1	none (no result: A3A deaminase, APJ antagonist, CCR6 antag, A3G deaminase, APJ agonist)
Cc1ccc(C(=O)N2[C@@H]3CN(C)C(=O)[C@@]2(Cc2ccccc2)[C@H]2C(=O)N(C)C(=O)[C@@H]32)cc1	none (no result: A3A deaminase, APJ antagonist, A3G deaminase, APJ agonist)
COc1ccccc1N1C(=O)CC(Sc2n[nH]c(-c3cccc(C)c3)n2)C1=O (stereo unspecified)	CCR6 antag 75
C=CCn1c(O)c(C2=c3ccccc3=NC2=O)c2ccccc21	CXCR6 block 72, CCR6 antag 91
CC(C)SC1=NC(C)(C)C=C(/C=C/c2ccc(Cl)cc2Cl)N1	CCR6 antag 51

Screens from PubChem BioAssay.
